In brackets after ≈: the same amount, converted by molar mass. Values belong to the compound of their own block, whether it stands above or below them.
How the values were obtained:
[1] = biological target: Metabotropic glutamate receptor 5 (Mus musculus, UniProt Q3UVX5); test: Antagonist activity at mGluR5 in mouse astrocytes assessed as inhibition of L-quisqualate induced calcium release by FLIPR assay; assay type: functional, cell-based
How it was run: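 Primary cortical astrocytes from CD1 mouse pups aged 1–3 days. Cultures re-plated after 5 days to remove neurons and grown at 37 °C to confluence (10–14 d), then plated for 2 days. Cells pre-incubated with antagonist concentration-response curves and challenged with the day's EC80 of L-quisqualate. Intracellular calcium monitored on FLIPR to give fpKi.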

[2] = Solubility of the compound; assay type: physicochemical
[3] = Clearance in rat at 1.0 mg/kg, po and 0.5 mg/kg, iv; assay type: ADME, organism-based; details: in vivo
How it was run: (§1)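 Rat pharmacokinetics after a 1.0 mg/kg oral dose and a 0.5 mg/kg intravenous dose. Blood clearance, oral blood Cmax, brain:blood AUC ratio and oral bioavailability determined.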

[4] = Cmax in rat at 1.0 mg/kg, po; assay type: ADME, organism-based; parameters: dose 1 mg/kg, route oral; details: in vivo; how it was run: as §1
[5] = Ratio of AUC in rat brain to plasma at 1.0 mg/kg, po and 0.5 mg/kg, iv; assay type: ADME, organism-based; details: read-out: Ratio AUC; how it was run: as §1
[6] = Oral bioavailability in rat at 1.0 mg/kg; assay type: ADME, organism-based; details: in vivo; how it was run: as §1
[7] = Cmax in rat brain at 1.0 mg/kg, po; assay type: ADME, organism-based; parameters: dose 1 mg/kg, route oral
Brain = test: fCmax in rat brain at 1.0 mg/kg, po; assay type: ADME, organism-based; parameters: dose 1 mg/kg, route oral; details: in vivo
[8] = biological target: Metabotropic glutamate receptor 1 (Homo sapiens) (UniProt Q13255); test: Antagonist activity at mGluR1
[9] = biological target: T1, Metabotropic glutamate receptor 5 (Homo sapiens, UniProt P41594); test: Antagonist activity at human mGluR5 expressed in CHO cells assessed as glutamate induced calcium mobilization
[10] = biological target: T1, Metabotropic glutamate receptor 5; test: Antagonist activity at human mGluR5 expressed in CHO cells assessed as […] calcium mobilization; assay type: functional, cell-based
How it was run: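 CHO cells stably expressing apo-aequorin, with human mGluR5 expression induced by doxycycline. Calcium mobilisation read by aequorin luminescence. Eleven-point concentration-response curves run in the presence of an EC80 of glutamate. pIC50 is the average of at least two curves.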

[11] = Lipophilicity, log D of the compound at pH 7.4; assay type: physicochemical; details: buffer
[12] = Fraction unbound in rat brain; assay type: ADME, tissue-based

T1 sequence (P41594 whole entry): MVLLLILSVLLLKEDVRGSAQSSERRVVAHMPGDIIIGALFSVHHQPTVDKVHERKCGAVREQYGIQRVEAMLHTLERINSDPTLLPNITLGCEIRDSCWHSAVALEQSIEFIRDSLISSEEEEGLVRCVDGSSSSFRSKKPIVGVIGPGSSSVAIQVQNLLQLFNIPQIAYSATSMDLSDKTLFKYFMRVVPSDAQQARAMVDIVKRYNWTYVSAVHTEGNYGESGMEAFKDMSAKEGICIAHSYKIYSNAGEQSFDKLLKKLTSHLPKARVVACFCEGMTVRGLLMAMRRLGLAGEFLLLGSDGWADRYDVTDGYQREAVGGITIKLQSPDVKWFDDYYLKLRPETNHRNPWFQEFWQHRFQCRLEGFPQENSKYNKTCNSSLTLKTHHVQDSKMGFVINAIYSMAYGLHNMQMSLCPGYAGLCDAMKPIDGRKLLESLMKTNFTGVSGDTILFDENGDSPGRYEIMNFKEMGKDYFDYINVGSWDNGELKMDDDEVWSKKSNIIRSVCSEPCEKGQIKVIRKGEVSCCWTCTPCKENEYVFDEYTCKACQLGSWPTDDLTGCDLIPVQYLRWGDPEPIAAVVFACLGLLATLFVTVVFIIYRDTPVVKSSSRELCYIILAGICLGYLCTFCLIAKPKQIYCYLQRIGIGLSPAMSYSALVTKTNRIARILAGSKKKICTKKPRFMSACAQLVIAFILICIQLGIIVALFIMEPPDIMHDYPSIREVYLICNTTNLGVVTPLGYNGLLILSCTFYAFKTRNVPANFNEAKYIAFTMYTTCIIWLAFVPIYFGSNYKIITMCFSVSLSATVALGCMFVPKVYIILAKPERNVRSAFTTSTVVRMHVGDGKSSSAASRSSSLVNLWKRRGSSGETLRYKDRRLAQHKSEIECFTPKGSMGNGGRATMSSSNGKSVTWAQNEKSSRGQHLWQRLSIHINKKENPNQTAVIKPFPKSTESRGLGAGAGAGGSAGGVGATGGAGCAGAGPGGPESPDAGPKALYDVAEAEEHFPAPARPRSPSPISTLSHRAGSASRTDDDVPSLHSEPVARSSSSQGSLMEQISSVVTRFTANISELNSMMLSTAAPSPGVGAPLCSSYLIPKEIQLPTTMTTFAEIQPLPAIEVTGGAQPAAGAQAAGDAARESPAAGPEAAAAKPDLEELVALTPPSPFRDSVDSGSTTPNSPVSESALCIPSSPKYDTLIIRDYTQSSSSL
Sequence of Metabotropic glutamate receptor 5 (Mus musculus, UniProt Q3UVX5) (Q3UVX5 whole entry): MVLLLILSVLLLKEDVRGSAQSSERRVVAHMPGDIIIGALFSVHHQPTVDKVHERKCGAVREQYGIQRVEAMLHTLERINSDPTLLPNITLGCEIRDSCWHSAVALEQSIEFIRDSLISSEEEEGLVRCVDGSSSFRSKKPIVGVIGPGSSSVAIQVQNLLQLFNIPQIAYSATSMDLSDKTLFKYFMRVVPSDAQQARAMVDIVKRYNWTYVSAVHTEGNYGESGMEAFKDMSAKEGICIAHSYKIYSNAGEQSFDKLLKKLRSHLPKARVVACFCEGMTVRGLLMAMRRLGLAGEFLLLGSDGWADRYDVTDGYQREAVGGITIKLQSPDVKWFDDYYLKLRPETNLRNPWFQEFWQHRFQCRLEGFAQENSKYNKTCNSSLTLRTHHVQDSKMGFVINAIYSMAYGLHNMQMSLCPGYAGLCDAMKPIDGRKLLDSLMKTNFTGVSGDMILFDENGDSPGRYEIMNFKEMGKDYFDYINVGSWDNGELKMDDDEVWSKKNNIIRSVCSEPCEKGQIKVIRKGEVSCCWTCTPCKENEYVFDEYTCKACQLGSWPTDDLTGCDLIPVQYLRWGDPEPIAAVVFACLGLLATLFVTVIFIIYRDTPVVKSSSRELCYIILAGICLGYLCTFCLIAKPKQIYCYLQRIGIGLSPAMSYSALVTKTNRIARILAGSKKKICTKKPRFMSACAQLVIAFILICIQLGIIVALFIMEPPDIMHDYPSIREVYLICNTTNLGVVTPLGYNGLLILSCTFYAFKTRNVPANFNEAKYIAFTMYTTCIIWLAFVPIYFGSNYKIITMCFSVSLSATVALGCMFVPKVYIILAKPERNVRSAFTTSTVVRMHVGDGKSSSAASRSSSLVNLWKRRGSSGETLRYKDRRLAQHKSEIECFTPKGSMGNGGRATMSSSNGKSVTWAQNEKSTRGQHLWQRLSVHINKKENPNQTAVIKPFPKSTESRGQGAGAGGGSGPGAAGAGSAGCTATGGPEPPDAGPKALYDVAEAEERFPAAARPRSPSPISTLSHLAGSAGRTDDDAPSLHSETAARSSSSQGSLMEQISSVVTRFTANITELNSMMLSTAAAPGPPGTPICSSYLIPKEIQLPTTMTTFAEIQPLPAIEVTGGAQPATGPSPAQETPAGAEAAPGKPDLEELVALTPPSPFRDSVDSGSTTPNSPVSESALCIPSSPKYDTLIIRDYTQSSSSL
Sequence of Metabotropic glutamate receptor 1 (Homo sapiens) (Q13255 whole entry, looked up): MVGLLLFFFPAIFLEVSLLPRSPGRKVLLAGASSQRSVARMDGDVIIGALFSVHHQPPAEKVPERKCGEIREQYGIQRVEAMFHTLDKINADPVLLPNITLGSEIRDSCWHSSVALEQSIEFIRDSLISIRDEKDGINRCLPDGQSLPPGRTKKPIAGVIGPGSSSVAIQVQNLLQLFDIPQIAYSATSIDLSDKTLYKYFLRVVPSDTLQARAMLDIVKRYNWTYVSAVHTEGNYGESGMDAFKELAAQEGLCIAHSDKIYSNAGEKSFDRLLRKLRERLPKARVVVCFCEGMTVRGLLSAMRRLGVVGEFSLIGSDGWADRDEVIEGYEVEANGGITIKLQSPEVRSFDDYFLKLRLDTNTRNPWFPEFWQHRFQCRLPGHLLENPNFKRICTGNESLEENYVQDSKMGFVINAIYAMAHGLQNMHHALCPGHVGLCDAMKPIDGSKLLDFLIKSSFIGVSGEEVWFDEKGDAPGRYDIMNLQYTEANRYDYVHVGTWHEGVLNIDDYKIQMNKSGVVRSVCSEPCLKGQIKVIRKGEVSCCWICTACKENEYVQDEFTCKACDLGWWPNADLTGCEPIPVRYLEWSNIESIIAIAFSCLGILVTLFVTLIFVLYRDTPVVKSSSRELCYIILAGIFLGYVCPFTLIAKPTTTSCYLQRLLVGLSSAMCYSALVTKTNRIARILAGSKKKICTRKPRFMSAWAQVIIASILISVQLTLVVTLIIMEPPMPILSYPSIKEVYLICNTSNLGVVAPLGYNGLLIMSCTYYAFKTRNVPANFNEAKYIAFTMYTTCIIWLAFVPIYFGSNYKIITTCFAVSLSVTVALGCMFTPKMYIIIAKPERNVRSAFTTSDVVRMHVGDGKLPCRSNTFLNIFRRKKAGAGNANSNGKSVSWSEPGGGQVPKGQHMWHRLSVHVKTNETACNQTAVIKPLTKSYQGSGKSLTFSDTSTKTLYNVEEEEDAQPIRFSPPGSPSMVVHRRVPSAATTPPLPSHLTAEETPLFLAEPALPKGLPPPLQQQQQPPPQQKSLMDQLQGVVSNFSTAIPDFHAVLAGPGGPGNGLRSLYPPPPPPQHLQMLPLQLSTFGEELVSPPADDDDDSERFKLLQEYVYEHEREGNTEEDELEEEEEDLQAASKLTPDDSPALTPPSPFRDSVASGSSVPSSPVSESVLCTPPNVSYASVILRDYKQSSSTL

Structure (SMILES): Cc1c(C(C)OC(=O)NC2CCCCC2)sc2ncnn12 (stereo not given)
IC50 [10]: 3160 nM

Structure (SMILES): Cc1c(C(C)OC(=O)Nc2ccccc2Cl)sc2ncnn12 (stereo not given)
IC50 [10]: 501 nM

Structure (SMILES): Cc1c(C(C)OC(=O)Nc2cccc(Cl)c2)sc2ncnn12 (stereo not given)
IC50 [10]: 39.8 nM
logD [11]: 2.9
fraction unbound [12]: 0.009

Structure (SMILES): Cc1c(C(C)OC(=O)Nc2ccc(Cl)cc2)sc2ncnn12 (stereo not given)
IC50 [10]: 2510 nM

Structure (SMILES): Cc1c(C(C)OC(=O)Nc2cccc(F)c2)sc2ncnn12 (stereo not given)
IC50 [10]: 50.1 nM
logD [11]: 2.6
fraction unbound [12]: 0.017

Structure (SMILES): CC(OC(=O)Nc1ccccc1)c1cn2ncnc2s1 (stereo not given)
IC50 [9]: 10000 nM

Structure (SMILES): Cc1c(COC(=O)Nc2ccccc2)sc2ncnn12
IC50 [9]: > 31600 nM

Structure (SMILES): O=C(Nc1ccccc1)OCc1cn2ncnc2s1
IC50 [9]: > 31600 nM

Structure (SMILES): Cc1c(C(C)OC(=O)N(C)c2ccccc2)sc2ncnn12 (stereo not given)
IC50 [9]: > 31600 nM

Structure (SMILES): Cc1c(C(C)OC(=O)Nc2ccccc2)sc2nccn12 (stereo not given)
logD [11]: 2.4
fraction unbound [12]: 0.003
IC50 [9]: 12.6 nM

Structure (SMILES): Cc1c(C(C)OC(=O)Nc2ccccc2)sc2nncn12 (stereo not given)
IC50 [9]: 126 nM

Structure (SMILES): Cc1c(C(C)OC(=O)Nc2cccnc2)sc2ncnn12 (stereo not given)
logD [11]: 1
fraction unbound [12]: 0.28
IC50 [9]: 316 nM

Structure (SMILES): Cc1c(C(C)OC(=O)Nc2cccc(F)c2)sc2nncn12 (stereo not given)
logD [11]: 2
fraction unbound [12]: 0.068
IC50 [9]: 63.1 nM

Structure (SMILES): Cc1c([C@@H](C)OC(=O)Nc2cccc(F)c2)sc2nncn12
IC50 [1]: 31.6 nM
solubility [2]: 31 µg/mL (≈ 96.8 µM)
clearance [3]: 33 mL/min/kg
Cmax [4]: 210 ng/mL
Kp [5]: 0.2
bioavailability [6]: 100%
IC50 [8]: > 50100 nM
IC50 [9]: 39.8 nM

Now from value to compound:

IC50 [1]: 31.6 nM
solubility [2]: 166 µg/mL (≈ 549 µM)
clearance [3]: 48 mL/min/kg
Cmax [4]: 63 ng/mL
Kp [5]: 2
bioavailability [6]: 28%
Cmax [7]: 250 nM
fCmax (Brain): 30 nM
IC50 [8]: 31600 nM
IC50 [9]: 39.8 nM
Structure (SMILES): Cc1c([C@@H](C)OC(=O)Nc2ccccc2)sc2ncnn12

IC50 [10]: 10 nM
Structure (SMILES): Cc1c(C(C)OC(=O)Nc2ccccc2)sc2nc(Cl)nn12 (stereo not given)

IC50 [10]: 12.6 nM
Structure (SMILES): Cc1c(C(C)OC(=O)Nc2ccccc2)sc2nc(C3CC3)nn12 (stereo not given)

IC50 [10]: 7.94 nM
logD [11]: 3.7
fraction unbound [12]: < 0.001
Structure (SMILES): Cc1c(C(C)OC(=O)Nc2ccccc2)sc2nc(-c3cccs3)nn12 (stereo not given)

IC50 [10]: 10 nM
Structure (SMILES): Cc1c(C(C)OC(=O)Nc2ccccc2)sc2nc(-c3ccc(F)cc3)nn12 (stereo not given)

IC50 [10]: 39.8 nM
Structure (SMILES): Cc1c(C(C)OC(=O)Nc2ccccc2)sc2nc(C(F)(F)F)nn12 (stereo not given)

IC50 [9]: > 10000 nM
Structure (SMILES): Cc1c([C@H](C)OC(=O)Nc2ccccc2)sc2ncnn12

IC50 [9]: > 31600 nM
Structure (SMILES): Cc1c(C(C)OC(=O)Nc2ccccc2)sc2ncnn12 (stereo not given)

— ChEMBL document CHEMBL1629432, “The identification of novel orally active mGluR5 antagonist GSK2210875” (Bioorg Med Chem Lett, 2010)
